Results taken from ChEMBL document CHEMBL1126262, “2-(Aminomethyl)chromans that inhibit iron-dependent lipid peroxidation and protect against central nervous system trauma and ischemia” (J Med Chem, 1992).
Where “and” joins values, the source holds several entries; their conditions need not be identical. Identical values can stand only once. Calls of active or inactive are those of the source. No cut-off for these calls is given here.

Legend:
Rattus norvegicus = species on record: Rattus norvegicus; test: Tested in vitro for the inhibition of iron-dependent lipid peroxidation against rat brain homogenates, by malondialdehyde (MDA) formation assay; assay type: functional
Mus musculus [1] = test: Tested in vivo for neuroprotectant activity against mouse head injury(MHI) model.; assay type: functional
Procedure, shortened: (§1)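 Unanesthetized male CF-1 mice (17-20 g), concussive head injury from 50-g weight dropped 18 cm (~900 g-cm). Vehicle (0.05 N HCl or 0.5% Tween 80) or drug, 0.001-30.0 mg/kg, iv bolus within 5 min postinjury (oral where indicated). Blind grip-string test at 1 h; groups of 20-25 mice, vehicle plus four dose groups; Duncan's multiple range test.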

Mus musculus [2] = species on record: Mus musculus; test: Lowest effective dosage in Mouse Head Injury Assay.; assay type: functional; procedure, shortened: as §1
Mus musculus [3] = test: Tested in vivo for neuroprotectant activity against mouse head injury(MHI) model; IA = Inactive; assay type: functional, organism-based; procedure, shortened: as §1
Mus musculus [4] = test: Antagonistic activity against potassium cyanide induced cytotoxic hypoxia in male CF-1 mice at a dose of 10 mg/kg; assay type: organism-based; parameters: dose 10 mg/kg; settings: in vivo
Mus musculus [5] = test: Antagonistic activity against potassium cyanide induced cytotoxic hypoxia in male CF-1 mice at a dose of 20 mg/kg(p<0.05); assay type: organism-based; parameters: dose 20 mg/kg; settings: in vivo
Mus musculus [6] = species on record: Mus musculus; test: Lowest effective dosage using in Mouse Head Injury Assay; assay type: functional; procedure, shortened: as §1
Mus musculus [7] = test: Antagonistic activity against potassium cyanide induced cytotoxic hypoxia in male CF-1 mice at a dose of 10 mg/kg(p<0.05); assay type: organism-based; parameters: dose 10 mg/kg; settings: in vivo

Row | IC50 (Rattus norvegicus; Rattus norvegicus, Brain) [nM] | SMILES | Grip score (Mus musculus [1]) | Lowest effective dose (Mus musculus [2]) [mg/kg] | further results
1 | 1000 | Cc1c(C)c2c(c(C)c1O)CCC(C)(CN1CCNCC1)O2 (centres undefined) | – | – | –
2 | 1000 | Cc1c(C)c2c(c(C)c1O)CCC(C)(C(=O)NCCCc1ccccc1)O2 (centres undefined) | – | – | –
3 | – | Cc1c(C)c2c(c(C)c1O)CCC(C)(CN1CCN(c3cc(N4CCCC4)nc(N4CCCC4)n3)CC1)O2.Cl.Cl (stereo in doubt; 60) | 11.5 | 0.001 | IC50 (Rattus norvegicus): 1100 nM
4 | 2300 | Cc1c(C)c2c(c(C)c1O)CCC(C)(C(=O)Nc1ccncc1)O2 (centres undefined) | 11.5 | 0.01 | –
5 | 48000 | Cc1c(C)c2c(c(C)c1O)CCC(C)(CNCc1cccnc1)O2 (centres undefined) | – | – | –
6 | 1700 | Cc1c(C)c2c(c(C)c1O)CCC(C)(CNCCN(C)C)O2 (centres undefined) | – | – | Grip score (Mus musculus [3]): inactive
7 | 15000 | COc1ccccc1N1CCN(C(=O)C2(C)CCc3c(C)c(O)c(C)c(C)c3O2)CC1 (centres undefined) | 12.8 | 0.01 | –
8 | 47000 | Cc1c(C)c2c(c(C)c1O)CCC(C)(C(=O)NCc1cccnc1)O2 (centres undefined) | – | – | –
9 | 200 | Cc1c(C)c2c(c(C)c1O)CCC(C)(CNc1ccccn1)O2 (centres undefined) | 12.3 | 0.01 | –
10 | 1000 | CCN(CC)c1ccc(N2CCN(CC3(C)CCc4c(C)c(O)c(C)c(C)c4O3)CC2)nc1N(CC)CC.Cl.O (centres undefined) | 11.9 | 0.01 | –
11 | 200 | COc1ccc(N2CCN(CC3(C)CCc4c(C)c(O)c(C)c(C)c4O3)CC2)cc1 (centres undefined) | – | – | –
12 | 1300 | Cc1c(C)c2c(c(C)c1O)CCC(C)(CC(=O)N1CCN(c3cc(N4CCCC4)nc(N4CCCC4)n3)CC1)O2 (centres undefined) | – | – | Grip score (Mus musculus [3]): inactive
13 | – | C[C@H]1C[C@@H]2[C@H]([C@@H](O)C[C@@]3(C)[C@H]2CC[C@]3(O)C(=O)COC(=O)CCC(=O)[O-])[C@@]2(C)C=CC(=O)C=C12.[Na+] [METHYLPREDNISOLONE SODIUM SUCCINATE] | 13.5 | 15 | –
14 | 5400 | Cc1c(C)c2c(c(C)c1O)CCC(C)(C(=O)N(C)CCc1ccccn1)O2 (centres undefined) | – | – | –
15 | 8700 | Cc1c(C)c2c(c(C)c1O)CCC(C)(C(=O)NCCN(C)C)O2 (centres undefined) | – | – | Grip score (Mus musculus [3]): inactive
16 | 1000 | Cc1c(C)c2c(c(C)c1O)CCC(C)(CNCCCc1ccccc1)O2 (centres undefined) | – | – | –
17 | 200 | CCN(CC)c1ccc(N2CCN(C(=O)C3(C)CCc4c(C)c(O)c(C)c(C)c4O3)CC2)nc1N(CC)CC (centres undefined) | – | – | Grip score (Mus musculus [3]): inactive
18 | 1000 | Cc1c(C)c2c(c(C)c1O)CCC(C)(CN1CCN(c3ccccn3)CC1)O2.Cl.O (centres undefined) | 10.7 | 0.01 | –
19 | 28000 | Cc1c(C)c2c(c(C)c1O)CC[C@@](C)(CCC[C@H](C)CCC[C@H](C)CCCC(C)C)O2 [ALPHA-TOCOPHEROL] | – | – | –
20 | 12000 | CCNc1cccnc1N1CCN(C(=O)C2(C)CCc3c(C)c(O)c(C)c(C)c3O2)CC1 (centres undefined) | – | – | –
21 | 700 | COc1ccc(N2CCN(C(=O)C3(C)CCc4c(C)c(O)c(C)c(C)c4O3)CC2)cc1 (centres undefined) | – | – | –
22 | 10000 | Cc1c(C)c2c(c(C)c1O)CCC(C)(C(=O)N1CCCC1)O2 (centres undefined) | – | – | –
23 | 1000 | Cc1c(C)c2c(c(C)c1O)CCC(C)(C(=O)N1CCN(c3ccccn3)CC1)O2 (centres undefined) | 8.2 | 0.01 | –
24 | 1000 | Cc1c(C)c2c(c(C)c1O)CCC(C)(CN1CCN(c3ncccn3)CC1)O2 (centres undefined) | 10.3 | 0.01 | –
25 | 43000 | Cc1c(C)c2c(c(C)c1O)CCC(C)(C(=O)O)O2 (centres undefined) [TROLOX] | – | – | –
26 | 16000 | Cc1c(C)c2c(c(C)c1O)CCC(C)(CNc1ccncc1)O2 (centres undefined) | – | – | –

Row | IC50 (Rattus norvegicus; Rattus norvegicus, Brain) [nM] | SMILES | Grip score (Mus musculus [1]) | Lowest effective dose (Mus musculus [2]) [mg/kg] | further results
27 | 1000 | CCNc1cccnc1N1CCN(CC2(C)CCc3c(C)c(O)c(C)c(C)c3O2)CC1.Cl.O (centres undefined) | 10.4 and 11.9 | 0.01 | –
28 | 23000 | Cc1c(C)c2c(c(C)c1O)CCC(C)(CNCCc1ccccn1)O2 (centres undefined) | – | – | –
29 | 1400 | Cc1c(C)c2c(c(C)c1O)CCC(C)(CN1CCCC1)O2 (centres undefined) | – | – | –
30 | 17000 | CC(=O)Oc1c(C)c(C)c2c(c1C)CCC(C)(C(=O)N1CCN(c3cc(N4CCCC4)nc(N4CCCC4)n3)CC1)O2 (centres undefined) | – | – | –
31 | 1800 | Cc1c(C)c2c(c(C)c1O)CCC(C)(C(=O)Nc1ccccn1)O2 (centres undefined) | 14.4 | 0.01 | –
32 | 1000 | COc1ccc(CCNCC2(C)CCc3c(C)c(O)c(C)c(C)c3O2)cc1OC.Cl (centres undefined) | 8.4 | 0.01 | –
33 | 1000 | Cc1c(C)c2c(c(C)c1O)CCC(C)(C(=O)N1CCN(Cc3ccccc3)CC1)O2 (centres undefined) | – | – | –
34 | 1300 | Cc1c(C)c2c(c(C)c1O)CCC(C)(CCN1CCN(c3cc(N4CCCC4)nc(N4CCCC4)n3)CC1)O2 (centres undefined) | – | – | Grip score (Mus musculus [3]): inactive
35 | 800 | Cc1c(C)c2c(c(C)c1O)CCC(C)(CNCCCCc1ccccc1)O2 (centres undefined) | – | – | –
36 | – | C[C@@H]1C[C@H]2[C@@H]3CCC4=CC(=O)C=C[C@]4(C)C3=CC[C@]2(C)[C@H]1C(=O)CN1CCN(c2cc(N3CCCC3)nc(N3CCCC3)n2)CC1 [TIRILAZAD] | 14.5 | 0.003 | LD50 (Mus musculus [4]): 103.6%; LD50 (Mus musculus [5]): 128.4%
37 | 10000 | Cc1c(C)c2c(c(C)c1O)CCC(C)(C(=O)N1CCNCC1)O2 (centres undefined) | – | – | –
38 | 1300 | Cc1c(C)c2c(c(C)c1O)CCC(C)(C(=O)NCCc1ccccc1)O2 (centres undefined) | – | – | –
39 | 1500 | CC(=O)Oc1c(C)c(C)c2c(c1C)CCC(C)(CN1CCN(c3cc(N4CCCC4)nc(N4CCCC4)n3)CC1)O2 (centres undefined) | 9.2 | 1 | –
40 | 11000 | COc1ccc(CNCC2(C)CCc3c(C)c(O)c(C)c(C)c3O2)cc1OC (centres undefined) | – | – | –
41 | 177000 | Cc1c(C)c2c(c(C)c1O)CCC(C)(CN(C)CCc1ccccn1)O2 (centres undefined) | – | – | –
42 | – | Cc1c(C)c2c(c(C)c1O)CCC(C)(CN1CCN(c3cc(N4CCCC4)nc(N4CCCC4)n3)CC1)O2.Cl.Cl.O (centres undefined) | 13.7 and 14.7 | – | LD50 (Mus musculus [5]): 134.2%; LD50 (Mus musculus [7]): 114%; IC50 (Rattus norvegicus): 600 nM
43 | 900 | Cc1c(C)c2c(c(C)c1O)CCC(C)(CN1CCN(c3ccc(Cl)cc3)CC1)O2 (centres undefined) | – | – | –
44 | – | Cc1c(C)c2c(c(C)c1O)CCC(C)(CN1CCN(c3cc(N4CCCC4)nc(N4CCCC4)n3)CC1)O2.Cl.Cl (stereo in doubt; 59) | 14.4 | – | IC50 (Rattus norvegicus): 1500 nM
45 | 900 | Cc1c(C)c2c(c(C)c1O)CCC(C)(CNCCc1ccccc1)O2.O=C(O)C(=O)O (centres undefined) | 8.7 | 1 | –
46 | 11000 | Cc1c(C)c2c(c(C)c1O)CCC(C)(C(=O)NCCc1ccccn1)O2 (centres undefined) | – | – | –
47 | 700 | Cc1c(C)c2c(c(C)c1O)CCC(C)(C(=O)NCCCCc1ccccc1)O2 (centres undefined) | – | – | –
48 | 800 | Cc1c(C)c2c(c(C)c1O)CCC(C)(C(=O)N1CCN(c3ccc(Cl)cc3)CC1)O2 (centres undefined) | – | – | –
49 | 4100 | COc1ccc(CCNC(=O)C2(C)CCc3c(C)c(O)c(C)c(C)c3O2)cc1OC (centres undefined) | – | – | –
50 | 23000 | Cc1c(C)c2c(c(C)c1O)CCC(C)(C(=O)N1CCN(c3ncccn3)CC1)O2 (centres undefined) | 12 | 1 | –
51 | 5500 | COc1ccc(CNC(=O)C2(C)CCc3c(C)c(O)c(C)c(C)c3O2)cc1OC (centres undefined) | – | – | –
52 | 1000 | COc1ccccc1N1CCN(CC2(C)CCc3c(C)c(O)c(C)c(C)c3O2)CC1 (centres undefined) | – | – | Grip score (Mus musculus [3]): inactive

Row | SMILES | IC50 (Rattus norvegicus; Rattus norvegicus, Brain) [nM] | Grip score (Mus musculus [1]) | Lowest effective dose (Mus musculus [2]) [mg/kg] | further results
53 | Cc1c(C)c2c(c(C)c1O)CCC(C)(C(=O)N1CCN(c3cc(N4CCCC4)nc(N4CCCC4)n3)CC1)O2 (centres undefined) | 500 | 17.5 | – | LD50 (Mus musculus [4]): 99.3%; LD50 (Mus musculus [5]): 115.2%; Lowest effective dose (Mus musculus [6]): 0.01 mg/kg
54 | Cc1c(C)c2c(c(C)c1O)CCC(C)(CN1CCN(Cc3ccccc3)CC1)O2.Cl.Cl (centres undefined) | 1000 | 13 | 0.01 | LD50 (Mus musculus [5]): 181.4%; LD50 (Mus musculus [7]): 130%
